What all share (type): cell-based
Test [1] in a line: Dissociation constant for nicotinic acetylcholine receptor alpha4-beta2 of mouse M10 cells; n=3. The method, boiled down:
(§1)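 α4β2 receptor immunoisolated with mAb 270 from mouse fibroblast M10 cells. Competition binding against (−)-[³H]nicotine at 7 nM. Ki was obtained from IC50 by Cheng–Prusoff, Ki = IC50/(1 + [L]/KD), with KD 3.8 nM.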

The target of test [2] is T1, Neuronal acetylcholine receptor subunit alpha-7 (Homo sapiens, UniProt P36544). Kind of test: Dissociation constant for nicotinic acetylcholine receptor alpha 7 from human neuroblastoma SH-SY5Y cells; n=3.
T1 sequence (P36544 whole entry): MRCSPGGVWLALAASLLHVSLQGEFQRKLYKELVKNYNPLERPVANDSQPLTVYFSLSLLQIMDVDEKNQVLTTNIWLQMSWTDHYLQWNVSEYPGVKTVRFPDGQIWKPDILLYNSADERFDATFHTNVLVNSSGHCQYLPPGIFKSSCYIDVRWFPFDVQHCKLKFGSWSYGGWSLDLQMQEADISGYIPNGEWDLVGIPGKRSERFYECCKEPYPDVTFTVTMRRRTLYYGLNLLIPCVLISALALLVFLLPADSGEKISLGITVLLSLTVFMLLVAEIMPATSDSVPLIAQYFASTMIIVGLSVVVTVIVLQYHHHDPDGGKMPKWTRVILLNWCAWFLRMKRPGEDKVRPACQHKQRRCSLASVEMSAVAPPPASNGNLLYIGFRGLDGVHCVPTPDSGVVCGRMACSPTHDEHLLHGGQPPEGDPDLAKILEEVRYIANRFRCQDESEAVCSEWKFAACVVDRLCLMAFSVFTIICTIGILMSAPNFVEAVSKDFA
A short description of test [3]: Binding affinity for nicotinic acetylcholine receptor alpha4-beta2 from mouse M10 cells; n=3. The method, boiled down: as §1
Test [4] deals with T1, Neuronal acetylcholine receptor subunit alpha-7. Kind of test: Binding affinity for nicotinic acetylcholine receptor alpha 7 from human neuroblastoma SH-SY5Y cells; n=3.

Some results are limits rather than exact numbers.

The Kd is a measure of binding affinity in units of concentration. A low value points to higher affinity. In general, Ki refers to the dissociation constant of the complex between target and ligand, obtained from inhibition or displacement. Lower therefore signals a stronger hold on the target. In the case of `Clc1ccc(C2CC3CCC2N3)cn1` (racemic) [EPIBATIDINE], the results for the Kd in test [1] and in test [2] were 0.00308 µM and 0.00106 µM, respectively. Affinity in test [3] was put at a Ki of 0.035 nM.
For the compound `c1cc2c(cn1)C1CCC(CC2)N1` (racemic), the dissociation constant (Kd) in test [1] was 0.00308 µM; in test [2], 0.00106 µM. Also, the Ki in test [4] was > 100 µM; in test [3], 1.3 nM.
The compound `CN1CCC[C@@H]1c1cccnc1` [R-NICOTINE] had a Kd in test [1] of 0.0038 µM. Affinity in test [3] was put at a Ki of 2.5 nM.
Turning to `Cc1cc2c(cn1)C1CCC(CC2)N1` (racemic), the values for the Kd in test [1] and in test [2] were 0.00039 µM and 0.00106 µM, respectively. In addition, the values for the inhibition constant (Ki) in test [4] and in test [3] were ~1000 µM and 0.39 nM, respectively.
As for `c1cncc([C@@H]2CCCN2)c1` (racemic) [NORNICOTINE], the affinity in test [2], expressed as Kd, was 0.00106 µM. Moreover, the inhibition constant Ki was 138 µM in test [4] and 14 nM in test [3].

The values above are taken from ChEMBL document CHEMBL1141973, “6'-Methylpyrido[3,4-b]norhomotropane: synthesis and outstanding potency in relation to the alpha4beta2 nicotinic receptor pharmacophore model” (Bioorg Med Chem Lett, 2005).
